From ChEMBL document CHEMBL3808299 (J Med Chem, 2016) come the findings set out here.

Assay [1] has as its system HUVEC. Nature of the assay: Antiproliferative activity against HUVEC assessed as inhibition of VEGF induced cell proliferation after 72 hrs by MTS assay. The assay is classed as functional. The conditions noted are these: Homo sapiens. The procedure, abridged:
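HUVECs were seeded at 3,000 cells/well, attached overnight, then treated with varying drug concentrations. Metabolic activity was read with MTS/PMS after 72 h. GI50 is the mean ± SEM of at least two separate experiments run in triplicate.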

A short description of assay [2]: Inhibition of hedgehog pathway in mouse ASZ cells assessed as downregulation of Gli1 mRNA expression after 48 hrs by qPCR method. The assay is classed as cell-based. In outline:
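ASZ murine BCC cells, whose Hh signaling is constitutively active through a heterozygous PTCH1 mutation, got no added agonist. They were treated with a concentration series for 48 h and Gli1 mRNA was quantified by qPCR. IC50 is the mean ± SEM of at least two separate experiments in triplicate.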
A general note: In qPCR the cycle at which signal appears reflects the starting amount.

The nature of assay [3]: Inhibition of hedgehog pathway in mouse C3H10T1/2 cells assessed as downregulation of Gli1 mRNA expression after 24 hrs by qPCR method. The assay is classed as cell-based. Particulars: C3H 10T1/2, 24 h. In outline: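 Hh-ligand-stimulated C3H10T1/2 cells (recombinant mouse Sonic Hedgehog C25II) were exposed to a concentration series of compound for 24 h. Gli1 mRNA was read by qPCR. IC50 is the mean ± SEM of at least two separate experiments in triplicate.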

A short description of assay [4]: Inhibition of hedgehog pathway in mouse C3H10T1/2 cells assessed as Gli1 mRNA expression at 1 uM after 24 hrs by qPCR method. The assay is classed as cell-based. On the set-up: scale not given: the % may be the effect or the level left. Particulars: C3H 10T1/2. The procedure, abridged: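 C3H10T1/2 mouse embryonic fibroblasts were stimulated with recombinant mouse Sonic Hedgehog (C25II) and co-treated with compound at 1 μM for 24 h. Endogenous Gli1 mRNA was measured by qPCR and expressed as % of the Hh-ligand-only control (100%).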

Assay [5] can be described thus: Inhibition of hedgehog pathway in mouse MERP MB cells assessed as downregulation of Gli1 mRNA expression after 48 hrs by qPCR method. The assay is classed as cell-based. The procedure, abridged:
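Primary medulloblastoma cells from Math1-Cre-ER;Ptc fl/fl mice were incubated with compound for 48 h. Gli1 mRNA was measured by qPCR. IC50 is the mean ± SEM of two separate experiments.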

Assay [6] can be described thus: Antiproliferative activity against mouse MERP MB cells assessed as cell growth inhibition using methyl-[3H]thymidine after 48 hrs by liquid scintillation spectrophotometry. The assay is classed as functional. The conditions noted are these: Medulloblastoma cell. The procedure, abridged:
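Primary MB cells isolated from Math1-Cre-ER;Ptc fl/fl (MERP) mouse tumours were cultured in vitro and exposed to compound for 48 h to measure proliferation. GI50 is the mean ± SEM of at least two separate experiments in triplicate.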

For assay [7], the system named is HUVEC. In words: Antiangiogenic activity against HUVEC assessed as inhibition of total tube junctions at 10 uM after 16 hrs by inverted microscopy. The assay is classed as functional. Particulars: Homo sapiens. The procedure, abridged:
(§1)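 HUVECs in M199 with 1% FBS and penicillin/streptomycin, 50,000 cells per well, on Matrigel diluted 1:1 with DMEM and set at 37°C. Cells attached for 20-30 min, then got DMSO, suramin (10 uM) or drug at 10, 1 or 0.1 μM for 16 h. Eight phase-contrast fields per well were imaged. Total tube length and junctions were scored relative to DMSO (100%). Each assay was repeated at least three times.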

Assay [8] concerns HUVEC. Nature of the assay: Antiangiogenic activity against HUVEC assessed as inhibition of total tube length at 10 uM after 16 hrs by inverted microscopy. The assay is classed as functional. The conditions noted are these: Homo sapiens. In outline:
as §1

The structures appear in SMILES notation. Activity calls are given as the source filed them. The calls are words filed in the database; no cut-off is given here.

Broadly, the GI50 is the concentration at which growth is held to half of that of the control. One may read the IC50 as the midpoint of a concentration-inhibition curve. Take `CC[C@H](C)n1ncn(-c2ccc(N3CCN(c4ccc(OC[C@H]5CO[C@@](C)(c6ccc(Cl)cc6Cl)O5)cc4)CC3)cc2)c1=O`: in the assay on HUVEC [1], the GI50 came to 78300 nM. Besides, the IC50 in assay [2] is 550 nM; in assay [3] it was greater than 10000 nM.

For `CCC(C)n1ncn(-c2ccc(N3CCN(c4ccc(OCC5COC(C)(C)O5)cc4)CC3)cc2)c1=O` (stereo not drawn), the GI50 in the assay on HUVEC [1] is greater than 100000 nM. In assay [4], the Activity came to 71.4%.

For the molecule `CC[C@@H](C)n1ncn(-c2ccc(N3CCN(c4ccc(OC[C@@H]5CO[C@@](C)(c6ccc(Cl)cc6Cl)O5)cc4)CC3)cc2)c1=O`, the IC50 came out at 190 nM in assay [5], 22 nM in assay [2] and 190 nM in assay [3]. In addition, the GI50 is 600 nM in assay [6] and 53200 nM with HUVEC [1].

The term inhibition denotes the change of the read-out against control, counted positive when it falls. Turning to `CC[C@@H](C)n1ncn(-c2ccc(N3CCN(c4ccc(OC[C@H]5CO[C@](C)(c6ccc(Cl)cc6Cl)O5)cc4)CC3)cc2)c1=O`, the inhibition result in the assay on HUVEC [7] and in the assay on HUVEC [8] was “inactive” in each case. In addition, the GI50 with HUVEC [1] turned out to be 12100 nM. The IC50 in assay [2] amounted to 130 nM; in assay [3] it was 540 nM.

As to `CCC(C)n1ncn(-c2ccc(N3CCN(c4ccc(OC[C@@H]5CO[C@@](C)(c6ccc(Cl)cc6Cl)O5)cc4)CC3)cc2)c1=O` (stereo partly drawn), the GI50 in assay [6] was 2000 nM; in the assay with HUVEC [1] it was 3320 nM. In addition, the values for the IC50 in assay [2] and in assay [3] were 77 nM and 91 nM, respectively.

Turning to `CC[C@@H](C)n1ncn(-c2ccc(N3CCN(c4ccc(OC[C@H]5CO[C@@](C)(c6ccc(Cl)cc6Cl)O5)cc4)CC3)cc2)c1=O`, in the assay with HUVEC [1], the GI50 came to 65000 nM. In addition, the IC50 in assay [2] came out at 2800 nM; in assay [3], 6600 nM.

With `CC[C@H](C)n1ncn(-c2ccc(N3CCN(c4ccc(OC[C@@H]5CO[C@](C)(c6ccc(Cl)cc6Cl)O5)cc4)CC3)cc2)c1=O`, the IC50 stood at 260 nM in assay [5], 150 nM in assay [2] and 1850 nM in assay [3]. Also, the GI50 in assay [6] is 390 nM; in the assay with HUVEC [1], 2500 nM.

For the molecule `CCC(C)n1ncn(-c2ccc(N3CCN(c4ccc(OCC5COC(Cn6cncn6)(c6ccccc6)O5)cc4)CC3)cc2)c1=O` (stereo not drawn), in the assay with HUVEC [1], the GI50 is 8300 nM. In assay [4], the Activity was found to be 13.1%. The figures for the IC50 in assay [2] and in assay [3] were 450 nM and 420 nM, respectively.

As to `CC[C@H](C)n1ncn(-c2ccc(N3CCN(c4ccc(OC[C@H]5CO[C@](C)(c6ccc(Cl)cc6Cl)O5)cc4)CC3)cc2)c1=O`, in the assay on HUVEC [1], the GI50 came out at 7700 nM. Further, the IC50 stood at 2500 nM in assay [2] and 1100 nM in assay [3].

On to `Cc1ccc(C(=O)Nc2ccc(S(=O)(=O)O)c3cc(S(=O)(=O)O)cc(S(=O)(=O)O)c23)cc1NC(=O)c1cccc(NC(=O)Nc2cccc(C(=O)Nc3cc(C(=O)Nc4ccc(S(=O)(=O)O)c5cc(S(=O)(=O)O)cc(S(=O)(=O)O)c45)ccc3C)c2)c1` [SURAMIN], for which the figures for the inhibition at 10 µM in the assay on HUVEC [7] and in the assay with HUVEC [8] were 57.6% and 51.9%, respectively.

As for `CCC(C)n1ncn(-c2ccc(N3CCN(c4ccc(OC[C@H]5CO[C@@](C)(c6ccc(Cl)cc6Cl)O5)cc4)CC3)cc2)c1=O` (relative stereo), the GI50 in assay [6] was found to be 2900 nM; in the assay with HUVEC [1], 3690 nM. In addition, the IC50 turned out to be 71 nM in assay [2] and 850 nM in assay [3].

As for `CCCn1ncn(-c2ccc(N3CCN(c4ccc(OCC5COC(Cn6cncn6)(c6ccc(Cl)cc6Cl)O5)cc4)CC3)cc2)c1=O` (stereo not drawn), the GI50 with HUVEC [1] is 4700 nM. Moreover, the Activity in assay [4] amounted to 58.5%.

Take `Nc1ccc(N2CCN(c3ccc(OCC4COC(Cn5cncn5)(c5ccc(Cl)cc5Cl)O4)cc3)CC2)cc1` (stereo not drawn): the GI50 in assay [6] was 900 nM; with HUVEC [1], 42700 nM. The Activity in assay [4] stood at 6.1%. The IC50 is 120 nM in assay [2] and 160 nM in assay [3].

As for `O=c1[nH]ncn1-c1ccc(N2CCN(c3ccc(OCC4COC(Cn5cncn5)(c5ccc(Cl)cc5Cl)O4)cc3)CC2)cc1` (stereo not drawn), the GI50 in the assay with HUVEC [1] was found to be 5800 nM. The Activity in assay [4] was determined as 1.1%. Besides, the IC50 amounted to 120 nM in assay [2] and 43 nM in assay [3].

As for `CCCn1ncn(-c2ccc(N3CCN(c4ccc(OC[C@H]5CO[C@](C)(c6ccc(Cl)cc6Cl)O5)cc4)CC3)cc2)c1=O`, the GI50 turned out to be 22400 nM in assay [6] and 84100 nM in the assay with HUVEC [1]. The figures for the IC50 in assay [2] and in assay [3] were 200 nM and greater than 10000 nM, respectively.

As to `CC[C@@H](C)n1ncn(-c2ccc(N3CCN(c4ccc(OC[C@@H]5CO[C@](C)(c6ccc(Cl)cc6Cl)O5)cc4)CC3)cc2)c1=O`, the inhibition result with HUVEC [7] and in the assay with HUVEC [8] was “inactive” in each case. The IC50 in assay [5] came to 290 nM; in assay [2], 24 nM; in assay [3], 2400 nM. Also, the GI50 in assay [6] came out at 1000 nM; in the assay with HUVEC [1], 12800 nM.

As to `O=[N+]([O-])c1ccc(N2CCN(c3ccc(OCC4COC(Cn5cncn5)(c5ccc(Cl)cc5Cl)O4)cc3)CC2)cc1` (stereo not drawn), the GI50 in the assay on HUVEC [1] amounted to 8400 nM. The Activity in assay [4] came out at 1.5%. In addition, the IC50 in assay [2] was determined as 90 nM; in assay [3] it was 130 nM.

Regarding `CCCn1ncn(-c2ccc(N3CCN(c4ccc(OC[C@@H]5CO[C@](C)(c6ccc(Cl)cc6Cl)O5)cc4)CC3)cc2)c1=O`, the GI50 in the assay on HUVEC [1] was determined as 49900 nM. Moreover, the IC50 in assay [2] was 1400 nM; in assay [3], greater than 10000 nM.

Take `CC[C@H](C)n1ncn(-c2ccc(N3CCN(c4ccc(OCC5COC(Cn6cncn6)(c6ccc(Cl)cc6Cl)O5)cc4)CC3)cc2)c1=O` (stereo partly drawn): the GI50 in the assay with HUVEC [1] is 2500 nM. Besides, the Activity in assay [4] was found to be 6.9%. Further, the IC50 in assay [2] is 140 nM; in assay [3], 160 nM.

Consider `CCC(C)n1ncn(-c2ccc(N3CCN(c4ccc(O)cc4)CC3)cc2)c1=O` (stereo not drawn), for which, in the assay with HUVEC [1], the GI50 was greater than 100000 nM. For the same molecule, in assay [4], the Activity was determined as 45.7%.

`CCCn1ncn(-c2ccc(N3CCN(c4ccc(OC[C@@H]5CO[C@@](C)(c6ccc(Cl)cc6Cl)O5)cc4)CC3)cc2)c1=O`: the GI50 in the assay on HUVEC [1] worked out at 26500 nM. Also, the IC50 in assay [2] was 1300 nM; in assay [3], 4100 nM.

Consider `CCC(C)n1ncn(-c2ccc(N3CCN(c4ccc(OCC5COC(C)(Cn6cncn6)O5)cc4)CC3)cc2)c1=O` (stereo not drawn), for which the GI50 with HUVEC [1] is 18400 nM. In addition, in assay [4], the Activity was determined as 61.4%.

As to `CC[C@H](C)n1ncn(-c2ccc(N3CCN(c4ccc(OC[C@@H]5CO[C@@](C)(c6ccc(Cl)cc6Cl)O5)cc4)CC3)cc2)c1=O`, the GI50 with HUVEC [1] came to 18300 nM. Also, the IC50 in assay [2] was determined as 380 nM; in assay [3], 470 nM.

As for `CC[C@@H]([C@H](C)O)n1ncn(-c2ccc(N3CCN(c4ccc(OC[C@@H]5CO[C@@](Cn6cncn6)(c6ccc(F)cc6F)C5)cc4)CC3)cc2)c1=O` [POSACONAZOLE], in the assay with HUVEC [1], the GI50 was determined as 1600 nM. Besides, the IC50 in assay [2] was determined as 540 nM; in assay [3] it was 140 nM.

Take `CC[C@@H](C)n1ncn(-c2ccc(N3CCN(c4ccc(OCC5COC(Cn6cncn6)(c6ccc(Cl)cc6Cl)O5)cc4)CC3)cc2)c1=O` (stereo partly drawn): the GI50 with HUVEC [1] amounted to 1700 nM. For the same molecule, the Activity in assay [4] came out at 3%. The IC50 is 160 nM in assay [2] and 140 nM in assay [3].

For `CCCn1ncn(-c2ccc(N3CCN(c4ccc(OC[C@H]5CO[C@@](C)(c6ccc(Cl)cc6Cl)O5)cc4)CC3)cc2)c1=O`, the GI50 with HUVEC [1] was 24900 nM. Also, the IC50 in assay [2] is 540 nM; in assay [3] it was greater than 10000 nM.
